Data as given in ChEMBL document CHEMBL1153726, “Synthesis and anticancer activity of sclerophytin-inspired hydroisobenzofurans” (Bioorg Med Chem Lett, 2009).

What was measured:
SK-OV-3 = experiment: Growth inhibition of human SKOV3 cells at 1 nM after 96 hrs by MTT assay; type: functional; parameters: scale not given: the % may be the effect or the level left
UACC-62 [1] = experiment: Growth inhibition of human UACC62 cells at 1 nM after 96 hrs by MTT assay; type: functional; parameters: scale not given: the % may be the effect or the level left
UACC-257 [2] = experiment: Growth inhibition of human UACC257 cells at 1 nM after 96 hrs by MTT assay; type: functional; parameters: scale not given: the % may be the effect or the level left
M14 [3] = experiment: Growth inhibition of human M14 cells at 1 nM after 96 hrs by MTT assay; type: functional; parameters: scale not given: the % may be the effect or the level left
Malme-3M [4] = experiment: Growth inhibition of human MALME-3M cells at 1 nM after 96 hrs by MTT assay; type: functional; parameters: scale not given: the % may be the effect or the level left
IGROV-1 = experiment: Growth inhibition of human IGROV1 cells at 10 uM after 96 hrs by MTT assay; type: functional; parameters: scale not given: the % may be the effect or the level left
SK-MEL-5 = experiment: Growth inhibition of human SK-MEL-5 cells at 10 uM after 96 hrs by MTT assay; type: functional; parameters: scale not given: the % may be the effect or the level left
SK-MEL-2 [5] = experiment: Growth inhibition of human SK-MEL-2 cells at 10 uM after 96 hrs by MTT assay; type: functional; parameters: scale not given: the % may be the effect or the level left
SNB-19 = experiment: Growth inhibition of human SNB19 cells at 10 uM after 96 hrs by MTT assay; type: functional; parameters: scale not given: the % may be the effect or the level left
KM12 = experiment: Growth inhibition of human KM12 cells at 10 uM after 96 hrs by MTT assay; type: functional; parameters: scale not given: the % may be the effect or the level left
HCT-15 [6] = experiment: Growth inhibition of human HCT15 cells at 10 uM after 96 hrs by MTT assay; type: functional; parameters: scale not given: the % may be the effect or the level left
HCT-116 [7] = experiment: Growth inhibition of human HCT116 cells at 10 uM after 96 hrs by MTT assay; type: functional; parameters: scale not given: the % may be the effect or the level left
COLO 205 = experiment: Growth inhibition of human COLO205 cells at 10 uM after 96 hrs by MTT assay; type: functional; parameters: scale not given: the % may be the effect or the level left
NCI-H460 = experiment: Growth inhibition of human NCI-H460 cells at 10 uM after 96 hrs by MTT assay; type: functional; parameters: scale not given: the % may be the effect or the level left
MOLT-4 = experiment: Growth inhibition of human MOLT4 cells at 10 uM after 96 hrs by MTT assay; type: functional; parameters: scale not given: the % may be the effect or the level left
[8] = Antitumor activity against human KB3 cells after 96 hrs by MTT assay; type: functional, cell-based; details: KB3, 96 h
Summary of the method: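 Human KB-3 carcinoma cells exposed to increasing compound concentrations; viability read by MTT colorimetric assay after 96 h. Values are means of triplicate assays, expressed relative to untreated controls.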

Malme-3M [9] = experiment: Growth inhibition of human MALME-3M cells at 10 nM after 96 hrs by MTT assay; type: functional; parameters: scale not given: the % may be the effect or the level left
SF-539 = experiment: Growth inhibition of human SF539 cells after 96 hrs by MTT assay; type: functional; details: SF-539, 96 h
Summary of the method: (§1)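 Tested in the NCI 60-cell-line panel in five-dose format; GI50 and LC50 values reported for each cell line.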

PC-3 = experiment: Growth inhibition of human PC3 cells after 96 hrs by MTT assay; type: functional; details: PC-3, 96 h; summary of the method: as §1
[10] = Growth inhibition of human RPMI8266 cells at 10 nM after 96 hrs by MTT assay; type: functional; parameters: scale not given: the % may be the effect or the level left
NCI-H322M = experiment: Growth inhibition of human NCI-H322M cells after 96 hrs by MTT assay; type: functional
Summary of the method: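 Run in the NCI 60 human tumour cell line panel as a five-dose assay. GI50 and LC50 were reported for each cell line.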

MDA-MB-468 = experiment: Growth inhibition of human MDA-MB-468 cells at 1 uM after 96 hrs by MTT assay; type: functional; parameters: scale not given: the % may be the effect or the level left
BT-549 = experiment: Growth inhibition of human BT549 cells at 1 uM after 96 hrs by MTT assay; type: functional; parameters: scale not given: the % may be the effect or the level left
[11] = Growth inhibition of human Hs 578T cells at 1 uM after 96 hrs by MTT assay; type: functional; parameters: scale not given: the % may be the effect or the level left
TK-10 = experiment: Growth inhibition of human TK10 cells at 1 uM after 96 hrs by MTT assay; type: functional; parameters: scale not given: the % may be the effect or the level left
A498 = experiment: Growth inhibition of human A498 cells at 1 uM after 96 hrs by MTT assay; type: functional; parameters: scale not given: the % may be the effect or the level left
NCI/ADR-RES = experiment: Growth inhibition of human NCI/ADR-RES cells at 1 uM after 96 hrs by MTT assay; type: functional; parameters: scale not given: the % may be the effect or the level left
RXF 393 [12] = experiment: Growth inhibition of human RXF393 cells at 100 nM after 96 hrs by MTT assay; type: functional; parameters: scale not given: the % may be the effect or the level left
UACC-257 [13] = experiment: Growth inhibition of human UACC257 cells at 100 nM after 96 hrs by MTT assay; type: functional; parameters: scale not given: the % may be the effect or the level left
SK-MEL-28 = experiment: Growth inhibition of human SK-MEL-28 cells at 100 nM after 96 hrs by MTT assay; type: functional; parameters: scale not given: the % may be the effect or the level left
SK-MEL-2 [14] = experiment: Growth inhibition of human SK-MEL-2 cells at 100 nM after 96 hrs by MTT assay; type: functional; parameters: scale not given: the % may be the effect or the level left
SNB-75 [15] = experiment: Growth inhibition of human SNB75 cells at 100 nM after 96 hrs by MTT assay; type: functional; parameters: scale not given: the % may be the effect or the level left
SW-620 = experiment: Growth inhibition of human SW620 cells at 100 nM after 96 hrs by MTT assay; type: functional; parameters: scale not given: the % may be the effect or the level left
HCT-116 [16] = experiment: Growth inhibition of human HCT116 cells at 100 nM after 96 hrs by MTT assay; type: functional; parameters: scale not given: the % may be the effect or the level left
T47D = experiment: Growth inhibition of human T47D cells at 10 nM after 96 hrs by MTT assay; type: functional; parameters: scale not given: the % may be the effect or the level left
RXF 393 [17] = experiment: Growth inhibition of human RXF393 cells at 10 nM after 96 hrs by MTT assay; type: functional; parameters: scale not given: the % may be the effect or the level left
OVCAR-3 = experiment: Growth inhibition of human OVCAR-3 cells at 10 nM after 96 hrs by MTT assay; type: functional; parameters: scale not given: the % may be the effect or the level left
UACC-62 [18] = experiment: Growth inhibition of human UACC62 cells at 10 nM after 96 hrs by MTT assay; type: functional; parameters: scale not given: the % may be the effect or the level left
UACC-257 [19] = experiment: Growth inhibition of human UACC257 cells at 10 nM after 96 hrs by MTT assay; type: functional; parameters: scale not given: the % may be the effect or the level left
HCT-15 [20] = experiment: Growth inhibition of human HCT15 cells at 10 nM after 96 hrs by MTT assay; type: functional; parameters: scale not given: the % may be the effect or the level left
M14 [21] = experiment: Growth inhibition of human M14 cells at 1 uM after 96 hrs by MTT assay; type: functional; parameters: scale not given: the % may be the effect or the level left
K562 = experiment: Growth inhibition of human K562 cells at 1 uM after 96 hrs by MTT assay; type: functional; parameters: scale not given: the % may be the effect or the level left
SNB-75 [22] = experiment: Growth inhibition of human SNB75 cells at 1 uM after 96 hrs by MTT assay; type: functional; parameters: scale not given: the % may be the effect or the level left
HCC 2998 = experiment: Growth inhibition of human HCC2998 cells at 1 uM after 96 hrs by MTT assay; type: functional; parameters: scale not given: the % may be the effect or the level left
NCI-H522 = experiment: Growth inhibition of human NCI-H522 cells at 1 uM after 96 hrs by MTT assay; type: functional; parameters: scale not given: the % may be the effect or the level left
HOP-62 = experiment: Growth inhibition of human HOP62 cells at 1 uM after 96 hrs by MTT assay; type: functional; parameters: scale not given: the % may be the effect or the level left
[23] = read-out: LC50 (the source's name)
[24] = read-out: Log10GI50 (converted)
[25] = read-out: Log10LC50 (converted)

C=C(C)[C@H]1CC=C(C)C2=CO[C@@H](c3ccccc3F)[C@@H]21
Activity (SK-OV-3): 98% | Activity (UACC-62 [1]): 88% | Activity (UACC-257 [2]): 91% | Activity (M14 [3]): 97% | Activity (Malme-3M [4]): 97% | Activity (IGROV-1): 65.74% | Activity (SK-MEL-5): 84.67% | Activity (SK-MEL-2 [5]): 71.47% | Activity (SNB-19): 82.9% | Activity (KM12): 85.93% | Activity (HCT-15 [6]): 103.41% | Activity (HCT-116 [7]): 71.81% | Activity (COLO 205): 101.29% | Activity (NCI-H460): 92.68% | Activity (MOLT-4): 74.3% | IC50 [8]: 1 µM | Activity (Malme-3M [9]): 88% | GI50 (SF-539; read-out: GI50): 6.82 µM | CC50 (SF-539; [23]): 44.8 µM | GI50 (SF-539; [24]): 6.76 µM | CC50 (SF-539; [25]): 44.7 µM | TGI (SF-539; read-out: Log10TGI (converted)): 20 µM | TGI (SF-539; read-out: TGI): 20 µM | GI50 (PC-3; read-out: GI50): 2.49 µM | CC50 (PC-3; [23]): 57.2 µM | GI50 (PC-3; [24]): 2.51 µM | CC50 (PC-3; [25]): 57.5 µM | TGI (PC-3; read-out: Log10TGI (converted)): 16.6 µM | TGI (PC-3; read-out: TGI): 16.5 µM | Activity [10]: 56% | GI50 (NCI-H322M; read-out: GI50): 9.5 µM | CC50 (NCI-H322M; [23]): 54.6 µM | GI50 (NCI-H322M; [24]): 9.55 µM | CC50 (NCI-H322M; [25]): 55 µM | TGI (NCI-H322M; read-out: Log10TGI (converted)): 23.4 µM | TGI (NCI-H322M; read-out: TGI): 23.2 µM | Activity (MDA-MB-468): 11% | Activity (BT-549): -6% | Activity [11]: 28% | Activity (TK-10): 48% | Activity (A498): -16% | Activity (NCI/ADR-RES): 26% | Activity (RXF 393 [12]): 84% | Activity (UACC-257 [13]): 81% | Activity (SK-MEL-28): 93% | Activity (SK-MEL-2 [14]): 76% | Activity (SNB-75 [15]): 84% | Activity (SW-620): 101% | Activity (HCT-116 [16]): 82% | Activity (T47D): 89% | Activity (RXF 393 [17]): 85% | Activity (OVCAR-3): 88% | Activity (UACC-62 [18]): 81% | Activity (UACC-257 [19]): 90% | Activity (HCT-15 [20]): 95% | Activity (M14 [21]): 43% | Activity (K562): 10% | Activity (SNB-75 [22]): 35% | Activity (HCC 2998): 39% | Activity (NCI-H522): 29% | Activity (HOP-62): 51%
